Measured values of several laboratories.
Protocols differ between the studies behind these lines.

`Cc1cccc(C(=O)n2nc(Cl)c(=O)c3ccccc32)c1` gave a half-life of 0.642 h (chemical stability; aqueous buffer; pH 7.3).
With `O=C(ON1C(=O)CCC1=O)N1CCC(CNS(=O)(=O)c2ccc(Cl)cc2)CC1` the half-life was 1.21 h (chemical stability, HPLC; aqueous buffer; 167 µM, pH 7.4).
With `COC(=O)C1CCN(C(=O)c2ccc(N(CCO)Cc3cnc4nc(N)nc(N)c4n3)cc2)CC1` the inhibition was -6.99% (Cytochrome P450 2C9 (CYP2C9, Homo sapiens, UniProt P11712); enzyme activity, inhibitor, luciferase; 10 µM).
The half-life of `O=C(N1CCC(CNS(=O)(=O)c2ccc(Cl)cc2)CC1)n1cncn1` is reported as 0.993 h (chemical stability, HPLC; aqueous buffer; 167 µM, pH 7.4).
With `CC[C@H](C)[C@@H]1NC(=O)[C@@](C)(NC(=O)[C@H](CCCNC(=N)N)NC(=O)[C@H](CC(C)C)NC(=O)[C@@H](NC(=O)[C@H](CCC(N)=O)NC(=O)[C@H](CC(C)C)NC(C)=O)[C@@H](C)O)CCCC=CCCC[C@@](C)(C(=O)N[C@@H](CC(C)C)C(=O)N[C@@H](Cc2ccc3ccccc3c2)C(N)=O)NC(=O)[C@H](CCCNC(=N)N)NC(=O)[C@H](CCC(N)=O)NC1=O` the AUC(0-t) was 233 µg·h/mL (male BALB/c mouse, plasma; intravenous, 10 mg/kg).
The IC50 of `O=C(Cn1cnc2ccccc21)NN=Cc1ccc(O)c(O)c1` is reported as 105 µM (SH-SY5Y; cell growth or viability, MTT; 24 h).
For `Cc1cccc(C(=O)n2ncc(=O)c3ccccc32)c1`, the half-life was 1.9 h (chemical stability; aqueous buffer; pH 7.3).
`COc1cccc(CNC(=O)C(C)Oc2ccc(Cl)cc2Cl)c1` (stereo not drawn) has a CC50 of greater than 100 µM (CHO; cell growth or viability, LDH).
The Vd/F of `C[C@]1(c2nc3c(C(N)=O)cccc3[nH]2)CCCN1` is reported as 38 L/kg (male rhesus monkey, plasma; oral, 5 mg/kg, single dose).
